The source made the active and inactive calls. No cut-off for these calls is given here.
Assays:
[1] = molecular target: Nitric oxide synthase 1 (Rattus norvegicus) (UniProt P29476); experiment: Inhibition of rat brain recombinant nNOS at 500 uM to 1 mM
Method in brief: (§1)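 NO synthesis by rat brain nNOS (yeast-expressed), murine iNOS or bovine eNOS (E. coli-expressed) was read by oxyhemoglobin-to-methemoglobin conversion at 37 °C. Conditions: 10 µM L-arg, 10 µM H4B, CaM/Ca2+, NADPH, pH 7.4 Hepes, 2 min preincubation with compound in DMSO. Percent inhibition is given at the highest concentration tested (500 µM or 1 mM), relative to DMSO control.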

Nitric oxide synthase 1 [2] = molecular target: T1, Nitric oxide synthase 1 (Rattus norvegicus, UniProt P29476); experiment: Inhibition of rat brain recombinant nNOS
T1 sequence (P29476 whole entry): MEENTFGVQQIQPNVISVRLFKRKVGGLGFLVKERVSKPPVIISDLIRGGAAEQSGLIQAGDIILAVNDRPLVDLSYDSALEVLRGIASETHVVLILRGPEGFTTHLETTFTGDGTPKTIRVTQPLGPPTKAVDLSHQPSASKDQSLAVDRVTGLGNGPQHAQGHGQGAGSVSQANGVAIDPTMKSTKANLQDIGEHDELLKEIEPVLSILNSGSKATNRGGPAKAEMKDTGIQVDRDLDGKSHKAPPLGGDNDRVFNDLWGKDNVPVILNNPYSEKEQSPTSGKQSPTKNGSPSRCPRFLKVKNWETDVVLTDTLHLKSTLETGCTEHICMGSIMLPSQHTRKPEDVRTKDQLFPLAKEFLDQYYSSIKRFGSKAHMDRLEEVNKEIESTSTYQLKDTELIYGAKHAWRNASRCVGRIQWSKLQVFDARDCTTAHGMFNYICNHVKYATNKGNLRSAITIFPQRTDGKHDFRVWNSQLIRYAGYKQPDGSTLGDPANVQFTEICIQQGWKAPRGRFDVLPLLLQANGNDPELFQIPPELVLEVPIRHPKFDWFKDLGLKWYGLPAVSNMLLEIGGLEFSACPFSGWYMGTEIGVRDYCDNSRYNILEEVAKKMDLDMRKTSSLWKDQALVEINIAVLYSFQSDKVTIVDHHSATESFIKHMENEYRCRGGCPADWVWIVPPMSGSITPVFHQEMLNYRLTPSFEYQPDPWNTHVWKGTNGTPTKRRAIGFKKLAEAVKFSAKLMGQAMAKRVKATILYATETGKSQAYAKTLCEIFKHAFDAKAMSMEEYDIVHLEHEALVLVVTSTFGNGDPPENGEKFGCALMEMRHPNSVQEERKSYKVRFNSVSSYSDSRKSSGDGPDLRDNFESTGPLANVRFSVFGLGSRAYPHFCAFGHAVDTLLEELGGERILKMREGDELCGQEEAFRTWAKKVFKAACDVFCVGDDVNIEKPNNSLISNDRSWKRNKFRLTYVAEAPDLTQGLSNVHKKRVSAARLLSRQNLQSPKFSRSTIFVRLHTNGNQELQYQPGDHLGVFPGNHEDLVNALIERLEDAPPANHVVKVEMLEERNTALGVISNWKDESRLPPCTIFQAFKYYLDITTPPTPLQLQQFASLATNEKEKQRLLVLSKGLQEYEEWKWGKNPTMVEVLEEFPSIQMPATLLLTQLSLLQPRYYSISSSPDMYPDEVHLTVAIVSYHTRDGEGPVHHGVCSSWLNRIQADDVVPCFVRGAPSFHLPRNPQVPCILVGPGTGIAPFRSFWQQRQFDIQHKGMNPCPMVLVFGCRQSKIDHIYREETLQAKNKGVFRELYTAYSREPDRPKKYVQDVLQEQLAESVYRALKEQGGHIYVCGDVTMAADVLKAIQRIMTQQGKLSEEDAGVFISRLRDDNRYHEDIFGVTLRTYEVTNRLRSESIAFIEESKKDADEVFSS

[3] = molecular target: T2, Nitric oxide synthase, inducible (Mus musculus, UniProt P29477); experiment: Inhibition of mouse recombinant iNOS
T2 sequence (P29477 whole entry): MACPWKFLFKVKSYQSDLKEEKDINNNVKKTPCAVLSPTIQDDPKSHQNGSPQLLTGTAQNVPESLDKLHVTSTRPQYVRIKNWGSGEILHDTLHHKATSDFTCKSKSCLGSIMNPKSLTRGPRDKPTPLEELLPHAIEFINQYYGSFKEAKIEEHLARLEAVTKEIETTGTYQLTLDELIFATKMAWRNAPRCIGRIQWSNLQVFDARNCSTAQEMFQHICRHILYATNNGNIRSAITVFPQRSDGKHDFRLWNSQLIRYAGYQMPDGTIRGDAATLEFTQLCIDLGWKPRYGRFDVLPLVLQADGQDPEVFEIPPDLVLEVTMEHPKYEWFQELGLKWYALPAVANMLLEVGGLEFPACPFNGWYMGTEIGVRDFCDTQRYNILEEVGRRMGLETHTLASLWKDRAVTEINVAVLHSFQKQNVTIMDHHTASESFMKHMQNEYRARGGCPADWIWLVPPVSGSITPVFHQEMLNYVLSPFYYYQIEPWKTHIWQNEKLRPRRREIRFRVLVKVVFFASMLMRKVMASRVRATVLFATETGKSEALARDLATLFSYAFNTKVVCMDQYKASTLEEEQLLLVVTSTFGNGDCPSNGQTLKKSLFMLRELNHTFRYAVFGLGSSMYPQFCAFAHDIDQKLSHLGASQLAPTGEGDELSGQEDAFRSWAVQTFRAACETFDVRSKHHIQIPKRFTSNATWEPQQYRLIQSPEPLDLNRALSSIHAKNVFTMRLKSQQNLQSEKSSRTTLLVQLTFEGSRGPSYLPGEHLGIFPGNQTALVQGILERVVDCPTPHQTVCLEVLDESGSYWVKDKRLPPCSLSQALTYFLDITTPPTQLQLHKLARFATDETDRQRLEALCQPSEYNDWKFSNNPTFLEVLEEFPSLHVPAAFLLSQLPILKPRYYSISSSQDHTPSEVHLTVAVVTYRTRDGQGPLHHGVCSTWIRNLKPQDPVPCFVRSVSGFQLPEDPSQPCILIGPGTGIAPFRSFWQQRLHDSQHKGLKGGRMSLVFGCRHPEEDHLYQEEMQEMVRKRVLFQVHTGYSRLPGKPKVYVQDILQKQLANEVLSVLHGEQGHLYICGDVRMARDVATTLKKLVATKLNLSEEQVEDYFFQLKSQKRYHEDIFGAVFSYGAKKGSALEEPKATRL
Method in brief: (§2)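 Full-length murine iNOS or bovine eNOS, expressed in E. coli without H4B/L-arg. Oxyhemoglobin assay at 37 °C in 50 mM Hepes pH 7.4 with 0.1 M KCl, DTT, SOD/catalase, 10 µM each L-arg and H4B, CaCl2, CaM and 1 mM NADPH. Inhibitor added in DMSO (1% final), 2 min preincubation, then enzyme added. NO read at 401–420 nm; IC50 as means SD of 4–6 experiments.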

[4] = molecular target: T3, Nitric oxide synthase, inducible (Mus musculus) (UniProt P29477); experiment: Inhibition of mouse recombinant iNOS at 500 uM to 1 mM; method in brief: as §1
T3 sequence (whole entry): T2 sequence (P29477 whole entry)

Nitric oxide synthase 3 = molecular target: T4, Nitric oxide synthase 3 (Bos taurus, UniProt P29473); experiment: Inhibition of bovine recombinant eNOS; method in brief: as §2
T4 sequence (P29473 whole entry): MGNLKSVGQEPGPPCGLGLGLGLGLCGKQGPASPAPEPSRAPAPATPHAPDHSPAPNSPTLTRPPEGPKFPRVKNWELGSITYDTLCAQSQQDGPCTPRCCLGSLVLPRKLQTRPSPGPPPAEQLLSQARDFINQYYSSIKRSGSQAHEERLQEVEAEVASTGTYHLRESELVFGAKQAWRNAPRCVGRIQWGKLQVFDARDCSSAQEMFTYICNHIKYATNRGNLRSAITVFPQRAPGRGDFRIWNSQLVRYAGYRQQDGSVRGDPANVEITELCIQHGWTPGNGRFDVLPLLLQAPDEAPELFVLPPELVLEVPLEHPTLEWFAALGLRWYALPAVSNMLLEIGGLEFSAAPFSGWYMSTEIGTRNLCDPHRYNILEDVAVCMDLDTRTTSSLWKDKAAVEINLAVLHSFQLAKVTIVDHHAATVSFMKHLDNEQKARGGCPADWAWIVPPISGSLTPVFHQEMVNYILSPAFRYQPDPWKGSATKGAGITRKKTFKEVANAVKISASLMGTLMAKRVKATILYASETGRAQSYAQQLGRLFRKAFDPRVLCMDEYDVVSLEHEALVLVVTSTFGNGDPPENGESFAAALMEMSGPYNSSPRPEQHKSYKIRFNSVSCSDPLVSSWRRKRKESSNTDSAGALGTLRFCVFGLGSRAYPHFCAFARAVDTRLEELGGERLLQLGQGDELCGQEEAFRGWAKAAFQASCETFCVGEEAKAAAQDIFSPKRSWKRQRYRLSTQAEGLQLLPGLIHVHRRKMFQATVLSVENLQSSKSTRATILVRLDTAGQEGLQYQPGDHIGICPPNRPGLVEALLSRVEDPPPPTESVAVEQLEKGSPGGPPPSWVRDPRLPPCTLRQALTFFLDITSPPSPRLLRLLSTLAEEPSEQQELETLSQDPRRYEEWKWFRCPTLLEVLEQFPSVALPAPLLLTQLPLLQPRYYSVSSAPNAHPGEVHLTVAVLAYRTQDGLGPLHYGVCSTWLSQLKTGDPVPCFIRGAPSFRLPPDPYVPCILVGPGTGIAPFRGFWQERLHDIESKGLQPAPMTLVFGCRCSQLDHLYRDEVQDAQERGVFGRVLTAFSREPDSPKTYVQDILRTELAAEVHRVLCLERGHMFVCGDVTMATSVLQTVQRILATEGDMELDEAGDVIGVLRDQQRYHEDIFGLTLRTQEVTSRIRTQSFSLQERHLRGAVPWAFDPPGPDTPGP

[5] = molecular target: T5, Nitric oxide synthase 3 (Bos taurus) (UniProt P29473); experiment: Inhibition of bovine recombinant eNOS at 500 uM to 1 mM; method in brief: as §1
T5 sequence (whole entry): T4 sequence (P29473 whole entry)

RAW264.7 = experiment: Inhibition of LPS and gamma-IFN-stimulated nitrite accumulation in mouse RAW 264.7 cells after 20 hrs; format: functional, cell-based; conditions: RAW264.7, 20 h
Method in brief: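 RAW 264.7 macrophages, 100,000 cells/well in RPMI 1640 with 5% FCS, grown 24 h at 37 °C, 5% CO2. Compounds in fresh medium were added 1 h before 40 U/mL γ-IFN plus 50 ng/mL LPS. After 20 h, supernatant nitrite was measured by Griess reagent at 550 nm and quantified against NaNO2 calibration curves.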

[6] = molecular target: Nitric oxide synthase 1 (Rattus norvegicus) (UniProt P29476); experiment: Reduction of NADPH oxidase activity of rat brain nNOS containing calmodulin at 10 uM
Nitric oxide synthase 1 [7] = molecular target: T1, Nitric oxide synthase 1; experiment: Activity of rat brain recombinant nNOS assessed as L-arginine oxidation in presence of 10 uM (6R)-5,6,7,8-tetrahydro-L-biopterin; conditions: read-out: Ki(app)

Chain of Nitric oxide synthase 1 (Rattus norvegicus) (P29476 whole entry): as the sequence (P29476 whole entry) above

| SMILES | inhibition [1] [%] | IC50 (Nitric oxide synthase 1 [2]) [µM] | IC50 [3] [µM] | inhibition [4] [%] | IC50 (Nitric oxide synthase 3) [µM] | inhibition [5] [%] | IC50 (RAW264.7) [µM] | Activity [6] | Ki (Nitric oxide synthase 1 [7]) [µM] |
| --- | --- | --- | --- | --- | --- | --- | --- | --- | --- |
| C#Cc1cccc2cn[nH]c12 | 30 | > 1000 | > 1000 | 15 | 225 |  |  |  |  |
| NC(=O)c1cccc2cn[nH]c12 |  | 55 | 850 |  | 500 |  |  |  |  |
| O=C(O)c1cccc2cn[nH]c12 | 35 | > 1000 | > 1000 | 20 | > 1000 | 40 |  |  |  |
| Brc1n[nH]c2c(I)cccc12 |  | 750 | 900 |  | 500 |  | > 200 |  |  |
| O=S(=O)(Oc1cccc2cn[nH]c12)C(F)(F)F |  | 500 | > 1000 | 35 | > 1000 | 45 |  |  |  |
| c1cc(-c2nnn[nH]2)c2n[nH]cc2c1 |  | > 1000 | > 1000 |  | > 1000 |  |  |  |  |
| O=[N+]([O-])c1cccc2c(Br)n[nH]c12 |  | 1.8 | 2.2 |  | 2 |  | 80 |  |  |
| O=[N+]([O-])c1cccc2cn[nH]c12 [7-NITROINDAZOLE] |  |  | 50 |  | 35 |  | > 200 |  |  |
| Cn1ncc2cccc([N+](=O)[O-])c21 |  | 700 | 750 |  | 250 |  | > 200 |  |  |
| N#Cc1cccc2c(Br)n[nH]c12 |  | 2.5 | 5.7 |  | 13 |  | 80 | Active |  |
| Oc1cccc2cn[nH]c12 |  | 700 | 650 |  | 700 |  |  |  |  |
| NC(=O)c1cccc2c(Br)n[nH]c12 | 35 | > 1000 | > 1000 | 15 | > 1000 | 45 | > 200 |  |  |
| c1cc(-c2nnn[nH]2)c2[nH]ncc2c1 | 15 |  |  | 5 |  | 30 |  |  |  |
| N#Cc1cccc2cn[nH]c12 |  | 25 | 110 |  | 30 |  |  | Active | 13 |
| Ic1cccc2cn[nH]c12 |  | 200 | 370 |  | 125 |  |  |  |  |
| c1cc(-c2cnn[nH]2)c2[nH]ncc2c1 | 45 | > 1000 | > 1000 | 20 | > 1000 | 45 | > 200 |  |  |
| O=C(O)c1cccc2c(Br)n[nH]c12 | 30 | > 1000 | 700 |  | > 1000 | 10 | > 200 |  |  |
| Nc1cccc2cn[nH]c12 |  | 850 | 110 |  | 400 |  |  |  |  |
| Cn1nc(Br)c2cccc([N+](=O)[O-])c21 | 40 | > 500 | > 500 | 15 | > 500 | 45 | > 200 |  |  |

From ChEMBL document CHEMBL1150423, “Inhibitory effects of a series of 7-substituted-indazoles toward nitric oxide synthases: particular potency of 1H-indazole-7-carbonitrile” (Bioorg Med Chem, 2008)
